Measured values: ChEMBL document CHEMBL4613248, “Twelfth-Position Deuteration of Nevirapine Reduces 12-Hydroxy-Nevirapine Formation and Nevirapine-Induced Hepatocyte Death” (J Med Chem, 2020)

Tests used:
[1] = tested on: Hepatocyte; test: Induction of change in AKAP2 protein expression in human primary hepatocytes at 10 uM incubated for 48 hrs by relative-quantitation label-free proteomics analysis relative to NVP; type: cell-based
How it was run: (§1)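 Cryoplateable pooled human hepatocytes (10 mixed-sex donors per pool; three pools), adhered overnight, then given fresh medium containing compound (10 μM), NVP (10 μM) or vehicle (0.1% DMSO) for 48 h. Lysate reduced (DTT) and alkylated (iodoacetamide), acetone-precipitated and digested with trypsin. Label-free Top10 nanoLC-MS with precursor ion area quantitation; unpaired t test P values, Cohen's d effect size.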

[2] = Drug metabolism in C57BL/6J mouse primary hepatocytes assessed as Cytochrome P450-mediated formation of 2-OHD3NVP at 10 uM incubated for 24 hrs by uHPLC-MS analysis; type: ADME, cell-based
How it was run: (§2)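 Fresh hepatocytes from male C57BL/6J mice (8–13 weeks), adhered overnight, then 10 μM substrate or vehicle (0.1% DMSO) for 24 h. Medium extracted with acetonitrile (50% final), dried, reconstituted in methanol; uHPLC-Orbitrap targeted SIM plus PRM (monooxygenated metabolites) or high-resolution ions (O-glucuronides, 459.1510/462.1700 ±5 ppm); four experimental replicates.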

[3] = tested on: Cytochrome P450; test: Drug metabolism in human liver microsomes assessed as Cytochrome P450-mediated formation of 12-OHNVP at 10 uM […] in presence of CYP2C19 inhibitor (+)-N-3-benzyl-nirvanol and NADPH regenerating reagents by uHPLC-MS analysis; type: ADME
[4] = biological target: T1, Cytochrome P450 1A2 (Homo sapiens, UniProt P05177); test: Drug metabolism assessed as human CYP1A2-mediated formation of 12-OHNVP at 10 uM pre-incubated for 30 mins followed by addition of NADPH regenerating reagents by uHPLC-MS analysis; type: ADME; conditions: recombinant enzyme
T1 sequence (P05177 whole entry): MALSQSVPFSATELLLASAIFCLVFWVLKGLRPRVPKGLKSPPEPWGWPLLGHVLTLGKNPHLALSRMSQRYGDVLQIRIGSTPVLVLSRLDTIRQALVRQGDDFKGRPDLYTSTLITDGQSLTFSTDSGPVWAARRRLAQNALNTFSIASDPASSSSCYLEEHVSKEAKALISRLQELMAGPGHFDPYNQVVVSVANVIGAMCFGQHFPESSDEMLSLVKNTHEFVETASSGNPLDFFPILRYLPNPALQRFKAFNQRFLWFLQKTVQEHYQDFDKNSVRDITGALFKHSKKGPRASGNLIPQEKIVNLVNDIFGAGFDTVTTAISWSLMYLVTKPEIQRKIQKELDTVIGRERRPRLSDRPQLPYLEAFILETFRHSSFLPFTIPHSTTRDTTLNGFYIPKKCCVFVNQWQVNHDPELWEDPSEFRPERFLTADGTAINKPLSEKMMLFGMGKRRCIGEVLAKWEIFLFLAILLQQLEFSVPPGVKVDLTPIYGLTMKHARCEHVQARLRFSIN
How it was run: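 Insect-cell microsomes with single cDNA-expressed human P450 (100 nM) in 0.1 M potassium phosphate; 10 μM substrate prewarmed 5 min at 37 °C with NADPH-regenerating system, reaction started by adding microsomes; 30 min at 37 °C, 0.1% DMSO. Stopped, dried, reconstituted in methanol; triple-quadrupole SRM (12-OH 283.1→223.0, 2-OH 283.1→160.9, 3-OH 283.1→241.9), peak height; three replicates, mean ± SD.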

[5] = tested on: Cytochrome P450; test: Drug metabolism in human liver microsomes assessed as Cytochrome P450-mediated formation of 2-OHNVP formation at 5 to 400 uM in presence of NADPH regenerating reagents by uHPLC-MS/MS analysis; type: ADME
How it was run: (§3)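 Pooled human liver microsomes (2.5 mg/mL) with NADPH-regenerating system, substrate 5–400 μM, 30 min at 37 °C, 0.1% DMSO (0.2% at 400 μM); 2- and 3-OH metabolites by uHPLC-MS/MS Orbitrap; three replicates, mean ± SD.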

[6] = tested on: Cytochrome P450; test: Drug metabolism in human liver microsomes assessed as Cytochrome P450-mediated formation of 3-OHNVP formation at 5 to 400 uM in presence of NADPH regenerating reagents by uHPLC-MS/MS analysis; type: ADME; how it was run: as §3
[7] = tested on: Hepatocyte; test: Induction of change in MRPL23 protein expression in human primary hepatocytes at 10 uM incubated for 48 hrs by relative-quantitation label-free proteomics analysis relative to NVP; type: cell-based; how it was run: as §1
[8] = tested on: Hepatocyte; test: Induction of change in NOL6 protein expression in human primary hepatocytes at 10 uM incubated for 48 hrs by relative-quantitation label-free proteomics analysis relative to NVP; type: cell-based; how it was run: as §1
[9] = tested on: Cytochrome P450; test: Drug metabolism in human liver microsomes assessed as Cytochrome P450-mediated formation of 12-OHNVP by measuring Kcat/Km ratio in presence of NADPH regenerating reagents by uHPLC-MS/MS analysis
How it was run: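 Pooled human liver microsomes (2.5 mg/mL) in potassium phosphate; substrate (1–400 μM) prewarmed 5 min at 37 °C with NADPH-regenerating system, started with microsomes, 30 min at 37 °C. 12-OH product quantified by uHPLC-MS/MS Orbitrap against 12-OHNVP standard curve made in microsomes without NADPH. Kcat/Km taken as slope of linear rate vs substrate fit at nonsaturating 0–50 μM.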

[10] = tested on: Hepatocyte; test: Induction of change in Gapdh protein expression in C57BL/6J mouse primary hepatocytes at 400 uM incubated for 8 hrs by relative-quantitation label-free proteomics analysis relative to NVP; type: cell-based
How it was run: as §1, with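 “Fresh primary” for “Cryoplateable pooled human”, “from male C57BL/6J mice aged 8–13 weeks,” for “(10 mixed-sex donors per pool; three pools),”, “(400” for “(10”, “(0.2%” for “(0.1%”, “8” for “48”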

[11] = tested on: Hepatocyte; test: Induction of change in ACSF3 protein expression in human primary hepatocytes at 10 uM incubated for 48 hrs by relative-quantitation label-free proteomics analysis relative to NVP; type: cell-based; how it was run: as §1
[12] = Drug metabolism in C57BL/6J mouse primary hepatocytes assessed as 12-O-GlucD2NVP metabolite formation at 10 uM incubated for 24 hrs by uHPLC-MS analysis; type: ADME, cell-based, Hepatocyte; how it was run: as §2
[13] = Drug metabolism in C57BL/6J mouse primary hepatocytes assessed as O-GlucNVP metabolite formation at 10 uM incubated for 24 hrs by uHPLC-MS analysis; type: ADME, cell-based, Hepatocyte; how it was run: as §2
[14] = Drug metabolism in C57BL/6J mouse primary hepatocytes assessed as Cytochrome P450-mediated formation of 3-OHD3NVP at 10 uM incubated for 24 hrs by uHPLC-MS analysis; type: ADME, cell-based; how it was run: as §2
[15] = tested on: Hepatocyte; test: Induction of change in SHMT2 protein expression in human primary hepatocytes at 10 uM incubated for 48 hrs by relative-quantitation label-free proteomics analysis relative to NVP; type: cell-based; how it was run: as §1
[16] = tested on: Hepatocyte; test: Induction of change in Fam120A protein expression in C57BL/6J mouse primary hepatocytes at 400 uM incubated for 8 hrs by relative-quantitation label-free proteomics analysis relative to NVP; type: cell-based
How it was run: as §1, with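 “Fresh primary” for “Cryoplateable pooled human”, “from male C57BL/6J mice aged 8–13 weeks,” for “(10 mixed-sex donors per pool; three pools),”, “(400” for “(10”, “(0.2%” for “(0.1%”, “8” for “48”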

[17] = tested on: Hepatocyte; test: Induction of change in Rps27a protein expression in C57BL/6J mouse primary hepatocytes at 400 uM incubated for 8 hrs by relative-quantitation label-free proteomics analysis relative to NVP; type: cell-based
How it was run: as §1, with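 “Fresh primary” for “Cryoplateable pooled human”, “from male C57BL/6J mice aged 8–13 weeks,” for “(10 mixed-sex donors per pool; three pools),”, “(400” for “(10”, “(0.2%” for “(0.1%”, “8” for “48”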

Which “fold change (FC)” value [1] does the source give for `[2H]C([2H])([2H])c1ccnc2c1NC(=O)c1cccnc1N2C1CC1` here?
Its value is -2.67.

And the Drug metabolism [2]?
The Drug metabolism was “Metabolite_Detected”.

And the Drug metabolism [3]?
Its Drug metabolism is “Metabolite_Detected”.

What about the Drug metabolism [4] of the same compound?
Its Drug metabolism is “Metabolite_Detected”.

And the Drug metabolism [5]?
The Drug metabolism was “Metabolite_Detected”.

What about the Drug metabolism [6] of the same compound?
The Drug metabolism was “Metabolite_Detected”.

What about the “fold change (FC)” value [7] of the same compound?
Its value is 8.32.

What about the “fold change (FC)” value [8] of the same compound?
The value was -1.85.

What about the Kcat/Km [9] of the same compound?
The Kcat/Km was 0.153 M⁻¹ s⁻¹.

What about the “fold change (FC)” value [10] of the same compound?
Its value is 1.4.

And the “fold change (FC)” value [11]?
The value was -1.63.

And the Drug metabolism [12]?
Its Drug metabolism is “Metabolite_Notdetected”.

And the Drug metabolism [13]?
The Drug metabolism was “Metabolite_Detected”.

What about the Drug metabolism [14] of the same compound?
The Drug metabolism was “Metabolite_Detected”.

What about the “fold change (FC)” value [15] of the same compound?
The value was -1.28.

What about the “fold change (FC)” value [16] of the same compound?
The value was 2.06.

What about the “fold change (FC)” value [17] of the same compound?
Its value is 3.03.
